According to ChEMBL document CHEMBL1128256, “Synthesis, biological evaluation, and structure analysis of a series of new 1,5-anhydrohexitol nucleosides” (J Med Chem, 1995):
≈ marks a conversion by molar mass, not a printed value.

Tests used:
E6SM [1] = assay: Tested for the minimum inhibitory concentration required to reduce herpes simplex virus type 2 (HSV-2) strain G induced cytopathogenicity by 50%.; format: functional; details: Homo sapiens
Summary of the method: (§1)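 Inhibition of virus-induced cytopathogenicity in human embryonic skin-muscle (E6SM) fibroblasts seeded in 96-well trays. Viruses were HSV-1 (KOS, F, McIntyre), TK- HSV-1 B2006, TK-/TK+ HSV-1 clinical isolate VMW-1837 and HSV-2 (G, 196, Lyons). […] MCC is the lowest concentration giving microscopically detectable alteration of normal cell morphology; highest concentration tested was 400 µg/mL.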

HEL [2] = assay: Tested for the inhibitory concentration required to reduce cytomegalovirus (CMV) strain Davis plaque formation by 50%.; format: functional, cell-based; details: Homo sapiens
Summary of the method: (§2)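 Virus plaque formation assay in human embryonic lung (HEL) cells seeded in 96-well trays. Targets were TK+ VZV (Oka, YS), TK- VZV (07/1, YS/R) and CMV (AD169, Davis). Value is the concentration that reduces plaque number by 50%. Cytotoxicity in HEL cells was taken as the concentration that reduces cell growth by 50%.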

HEL [3] = assay: Tested for the inhibitory concentration required to reduce thymidine kinase deficient Varicella-Zoster virus (TK- VZV) strain 07/1 plaque formation by 50%.; format: functional, cell-based; details: Homo sapiens
HEL [4] = assay: Tested for the inhibitory concentration required to reduce TK+ Varicella-Zoster virus (TK+ VZV) strain OKA plaque formation by 50%.; format: functional, cell-based; details: Homo sapiens
E6SM [5] = assay: Tested for the minimum inhibitory concentration required to reduce herpes simplex virus type 2 (HSV-2) strain 196 induced cytopathogenicity by 50%.; format: functional; details: Homo sapiens; summary of the method: as §1
E6SM [6] = assay: Tested for the minimum inhibitory concentration required to reduce thymidine kinase deficient herpes simplex virus type 1 (TK- HSV-1) strain B2006 induced cytopathogenicity by 50%.; format: functional; details: Homo sapiens; summary of the method: as §1
E6SM [7] = assay: Tested for the minimum cytotoxic concentration required to cause a microscopically detectable alteration of normal cell morphology in human embryonic skin muscle (E6SM) fibroblast cell cultures.; format: functional; summary of the method: as §1
E6SM [8] = assay: Tested for the minimum inhibitory concentration required to reduce herpes simplex virus type 1 (HSV-1) strain McIntyre induced cytopathogenicity by 50%.; format: functional; details: Homo sapiens; summary of the method: as §1
HEL [9] = assay: Tested for the inhibitory concentration required to reduce TK+ Varicella-Zoster virus (TK+ VZV) strain YS plaque formation by 50%; format: functional, cell-based; details: Homo sapiens
E6SM [10] = assay: Tested for the minimum inhibitory concentration required to reduce herpes simplex virus type 1 (HSV-1) strain F induced cytopathogenicity by 50%.; format: functional; details: Homo sapiens; summary of the method: as §1
E6SM [11] = assay: Tested for the minimum inhibitory concentration required to reduce herpes simplex virus type 1 (TK+ / TK- HSV-1) strain VMW-1837 induced cytopathogenicity by 50%.; format: functional; details: Homo sapiens; summary of the method: as §1
E6SM [12] = assay: Tested for the minimum inhibitory concentration required to reduce herpes simplex virus type 1 (HSV-1) strain KOS induced cytopathogenicity by 50%.; format: functional; details: Homo sapiens; summary of the method: as §1
E6SM [13] = assay: Tested for the minimum inhibitory concentration required to reduce herpes simplex virus type 2 (HSV-2) strain Lyons induced cytopathogenicity by 50%.; format: functional; details: Homo sapiens; summary of the method: as §1
HEL [14] = assay: Tested for the inhibitory concentration required to reduce cytomegalovirus (CMV) strain AD-169 plaque formation by 50%.; format: functional, cell-based; details: Homo sapiens; summary of the method: as §2
HEL [15] = assay: Tested for the cytotoxic concentration, required to reduce cell growth by 50% in human embryonic lung (HEL) cells.; format: functional; summary of the method: as §2
HEL [16] = assay: Tested for the inhibitory concentration required to reduce thymidine kinase deficient Varicella-Zoster virus (TK- VZV) strain YS/R plaque formation by 50%.; format: functional, cell-based; details: Homo sapiens
HEL [17] = assay: Tested for the inhibitory concentration required to reduce thymidine kinase deficient Varicella-Zoster virus (TK-VZV) strain YS/R plaque formation by 50%; format: functional, cell-based; details: Homo sapiens; summary of the method: as §2
E6SM [18] = assay: Tested for the minimum inhibitory concentration required to reduce vaccinia virus(VV) induced cytopathogenicity by 50%; format: functional; details: Homo sapiens
HEL [19] = assay: Tested for the cytotoxic concentration, required to reduce cell growth by 50% in human embryonic lung (HEL) cells; format: functional; summary of the method: as §2
E6SM [20] = assay: Tested for the minimum inhibitory concentration required to reduce thymidine kinase deficient herpes simplex virus type 1 (TK-HSV-1) strain B2006 induced cytopathogenicity by 50%; format: functional; details: Homo sapiens; summary of the method: as §1
HEL [21] = assay: Tested for the inhibitory concentration required to reduce TK+ Varicella-Zoster virus (TK+VZV) strain YS plaque formation by 50%; format: functional, cell-based; details: Homo sapiens; summary of the method: as §2
HEL [22] = assay: Tested for the inhibitory concentration required to reduce thymidine kinase deficient Varicella-Zoster virus (TK-VZV) strain 07/1 plaque formation by 50%; format: functional, cell-based; details: Homo sapiens; summary of the method: as §2
E6SM [23] = assay: Tested for the minimum cytotoxic concentration required to cause a microscopically detectable alteration of normal cell morphology in human embryonic skin muscle (E6SM) fibroblast cell cultures; format: functional
Summary of the method: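 Cytotoxicity in human embryonic skin-muscle (E6SM) fibroblasts seeded in 96-well trays, scored microscopically as altered normal cell morphology. Tested up to 400 µg/mL.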

E6SM [24] = assay: Tested for the minimum inhibitory concentration required to reduce herpes simplex virus type 1 (HSV-1) strain KOS induced cytopathogenicity by 50%; format: functional; details: Homo sapiens; summary of the method: as §1
E6SM [25] = assay: Tested for the minimum inhibitory concentration required to reduce vesicular stomatitis virus(VSV) induced cytopathogenicity by 50%; format: functional; details: Homo sapiens
E6SM [26] = assay: Tested for the minimum inhibitory concentration required to reduce herpes simplex virus type 2 (HSV-2) strain G induced cytopathogenicity by 50%; format: functional; details: Homo sapiens; summary of the method: as §1
E6SM [27] = assay: Tested for the minimum inhibitory concentration required to reduce herpes simplex virus type 1 (TK/ TK+HSV-1) strain VMW-1837 induced cytopathogenicity by 50%; format: functional; details: Homo sapiens; summary of the method: as §1
HEL [28] = assay: Tested for the inhibitory concentration required to reduce cytomegalovirus (CMV) strain AD-169 plaque formation by 50%; format: functional, cell-based; details: Homo sapiens; summary of the method: as §2
HEL [29] = assay: Tested for the inhibitory concentration required to reduce TK+ Varicella-Zoster virus (TK+VZV) strain OKA plaque formation by 50%; format: functional, cell-based; details: Homo sapiens; summary of the method: as §2
HEL [30] = assay: Tested for the inhibitory concentration required to reduce cytomegalovirus (CMV) strain Davis plaque formation by 50%; format: functional, cell-based; details: Homo sapiens; summary of the method: as §2
E6SM [31] = assay: Tested for the minimum inhibitory concentration required to reduce herpes simplex virus type 1 (TK- / TK+ HSV-1) strain VMW-1837 induced cytopathogenicity by 50%.; format: functional; details: Homo sapiens; summary of the method: as §1
E6SM [32] = assay: Tested for the minimum inhibitory concentration required to reduce vaccinia virus(VV) induced cytopathogenicity by 50%.; format: functional; details: Homo sapiens

Row | SMILES | MIC (E6SM [1]) | IC50 (HEL [2]) | IC50 (HEL [3]) | IC50 (HEL [4]) | MIC (E6SM [5]) | MIC (E6SM [6]) | MCC (E6SM [7]) | MIC (E6SM [8]) | IC50 (HEL [9]) | MIC (E6SM [10]) | MIC (E6SM [12]) | MIC (E6SM [13]) | IC50 (HEL [14]) | CC50 (HEL [15]) | IC50 (HEL [16]) | MIC (E6SM [25]) | MIC (E6SM [31]) | further results
1 | O=c1[nH]c(=O)n(C2COC(CO)C(O)C2)cc1F (configuration not stated) | > 400 µg/mL | > 40 µg/mL | > 40 µg/mL | 40 µg/mL (≈ 154 µM) | > 400 µg/mL | > 400 µg/mL | > 400 µg/mL | > 400 µg/mL | > 40 µg/mL | > 400 µg/mL | > 400 µg/mL | > 400 µg/mL | > 40 µg/mL | > 50 µg/mL | 40 µg/mL (≈ 154 µM) |  |  | MIC (E6SM [11]): 300 µg/mL (≈ 1150 µM)
2 | Nc1ncc2ncn(C3COC(CO)C(O)C3)c2n1 (configuration not stated) |  |  |  |  |  |  |  |  |  |  |  |  |  |  |  | > 200 µg/mL |  | IC50 (HEL [17]): 100 µg/mL (≈ 377 µM); MIC (E6SM [18]): > 200 µg/mL; CC50 (HEL [19]): 140 µg/mL (≈ 528 µM); MIC (E6SM [20]): 150 µg/mL (≈ 565 µM); IC50 (HEL [21]): 80 µg/mL (≈ 302 µM); IC50 (HEL [22]): 90 µg/mL (≈ 339 µM); MCC (E6SM [23]): > 400 µg/mL; MIC (E6SM [24]): 20 µg/mL (≈ 75.4 µM); MIC (E6SM [26]): 20 µg/mL (≈ 75.4 µM); MIC (E6SM [27]): 70 µg/mL (≈ 264 µM); IC50 (HEL [28]): > 50 µg/mL; IC50 (HEL [29]): 60 µg/mL (≈ 226 µM); IC50 (HEL [30]): > 50 µg/mL
3 | Nc1nc(=O)n(C2COC(CO)C(O)C2)cc1Cl (configuration not stated) | 300 µg/mL (≈ 1090 µM) | > 40 µg/mL | > 40 µg/mL | 40 µg/mL (≈ 145 µM) | 300 µg/mL (≈ 1090 µM) | > 400 µg/mL | > 400 µg/mL | 300 µg/mL (≈ 1090 µM) | > 40 µg/mL | 150 µg/mL (≈ 544 µM) | 300 µg/mL (≈ 1090 µM) | 300 µg/mL (≈ 1090 µM) | > 40 µg/mL | > 50 µg/mL | > 40 µg/mL |  | 300 µg/mL (≈ 1090 µM) | 
4 | Nc1ncnc2c1ncn2C[C@@H](CO)OCP(=O)(O)O | 0.02 µg/mL (≈ 0.066 µM) |  |  |  | 0.07 µg/mL (≈ 0.231 µM) | 1 µg/mL (≈ 3.3 µM) | > 400 µg/mL | 2 µg/mL (≈ 6.6 µM) |  | 0.2 µg/mL (≈ 0.66 µM) | 0.2 µg/mL (≈ 0.66 µM) | 0.1 µg/mL (≈ 0.33 µM) |  |  |  | > 400 µg/mL | 1 µg/mL (≈ 3.3 µM) | MIC (E6SM [32]): 0.7 µg/mL (≈ 2.31 µM)
